Results reported in ChEMBL document CHEMBL2311405, “Synthesis and biological evaluation of indenoisoquinolines that inhibit both tyrosyl-DNA phosphodiesterase I (Tdp1) and topoisomerase I (Top1)” (J Med Chem, 2013).
The source made the active and inactive calls. The rule behind the calls is not given here.

test system: OVCAR-3; assay: Growth inhibition of human OVCAR3 cells; format: functional

Row | GI50 [nM] | Compound
1 | 3520 | COC(=O)CCCCC(=O)Nc1ccc2c3c(n(CCCN)c(=O)c2c1)-c1ccccc1C3=O
2 | 540 | COc1ccc2c(c1)-c1c(c3ccc([N+](=O)[O-])cc3c(=O)n1CCCN)C2=O

test system: UACC-62; assay: Growth inhibition of human UACC62 cells; format: functional

Row | Compound | GI50 [nM]
3 | COC(=O)CCCCC(=O)Nc1ccc2c3c(n(CCCN)c(=O)c2c1)-c1ccccc1C3=O | 2430

target: T1, DNA topoisomerase 1 (Homo sapiens) (UniProt P11387); assay: Inhibition of recombinant Top1 (unknown origin) using 3'-[32P]-end-labeled 117 bp oligonucleotide as substrate assessed as suppression of DNA cleavage at 100 uM by SDS-PAGE analysis
T1 sequence (whole entry): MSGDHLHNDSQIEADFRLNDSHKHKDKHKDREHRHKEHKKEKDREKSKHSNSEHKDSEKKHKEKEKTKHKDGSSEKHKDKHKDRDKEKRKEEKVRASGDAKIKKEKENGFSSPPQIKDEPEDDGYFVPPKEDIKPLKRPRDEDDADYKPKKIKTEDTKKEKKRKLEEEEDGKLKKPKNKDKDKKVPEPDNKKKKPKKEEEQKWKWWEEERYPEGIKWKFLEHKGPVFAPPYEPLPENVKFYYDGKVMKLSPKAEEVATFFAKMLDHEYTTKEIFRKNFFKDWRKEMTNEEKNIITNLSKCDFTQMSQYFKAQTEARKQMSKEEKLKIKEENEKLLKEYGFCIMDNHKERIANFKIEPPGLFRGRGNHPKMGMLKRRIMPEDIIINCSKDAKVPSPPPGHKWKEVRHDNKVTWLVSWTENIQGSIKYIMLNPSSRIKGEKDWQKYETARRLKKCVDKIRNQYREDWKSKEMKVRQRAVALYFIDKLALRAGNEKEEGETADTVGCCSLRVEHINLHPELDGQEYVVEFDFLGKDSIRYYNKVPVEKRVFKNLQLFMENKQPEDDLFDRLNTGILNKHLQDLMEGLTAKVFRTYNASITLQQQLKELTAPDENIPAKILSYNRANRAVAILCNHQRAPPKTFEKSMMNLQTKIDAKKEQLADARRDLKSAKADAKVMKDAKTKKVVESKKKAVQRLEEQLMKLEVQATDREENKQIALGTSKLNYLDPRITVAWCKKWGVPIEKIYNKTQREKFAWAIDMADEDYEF
Method in brief: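 3′-[32P]-end-labeled 117-bp DNA at 2 nM incubated with recombinant Top1 at 25 °C for 20 min across a range of compound concentrations. Stopped with SDS (0.5% final) plus formamide loading dye, then 20% denaturing PAGE. Dried gels were phosphorimaged.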

Row | Compound | inhibition
4 | COc1ccc2c(c1)C(=O)c1c-2n(CCCN(C)C)c(=O)c2cc(I)ccc12 | Active
5 | CN(C)CCCn1c2c(c3ccc(C#N)cc3c1=O)C(=O)c1cc3c(cc1-2)OCO3 | Active

test system: HCT-116; assay: Growth inhibition of human HCT116 cells; format: functional

Row | GI50 [nM] | Compound
6 | 510 | COC(=O)CCCCC(=O)Nc1ccc2c3c(n(CCCN)c(=O)c2c1)-c1ccccc1C3=O
7 | 60 | COc1ccc2c(c1)-c1c(c3ccc([N+](=O)[O-])cc3c(=O)n1CCCN)C2=O

target: T1, DNA topoisomerase 1 (Homo sapiens); assay: Inhibition of recombinant Top1 (unknown origin) using 3'-[32P]-end-labeled 117 bp oligonucleotide as substrate after 20 mins by SDS-PAGE analysis relative to 1 uM MJ-3-65

Row | inhibition | Compound
8 | Active | COc1ccc2c(c1)C(=O)c1c-2n(CCCN(C)C)c(=O)c2cc(I)ccc12
9 | Active | NCCCn1c2c(c3ccccc3c1=O)C(=O)c1ccccc1-2
10 | Active | Cn1c2c(c3ccc(NC(=O)C(=O)O)cc3c1=O)C(=O)c1ccccc1-2
11 | Active | CC(=O)Nc1ccc2c3c(n(CCCN=[N+]=[N-])c(=O)c2c1)-c1ccccc1C3=O
12 | Active | COc1ccc2c(c1)-c1c(c3ccc([N+](=O)[O-])cc3c(=O)n1CCCN)C2=O

Row | Compound | inhibition
13 | COc1ccc2c(c1)-c1c(c3ccc([N+](=O)[O-])cc3c(=O)n1CCCN1CCOCC1)C2=O | Active
14 | N#Cc1ccc2c3c(n(CCCN4CCOCC4)c(=O)c2c1)-c1ccccc1C3=O | Active
15 | N#Cc1ccc2c3c(n(CCCn4ccnc4)c(=O)c2c1)-c1ccccc1C3=O | Active
16 | COc1ccc2c(c1)-c1c(c3ccc([N+](=O)[O-])cc3c(=O)n1CCCBr)C2=O | Active

target: Tyrosyl-DNA phosphodiesterase 1 (Homo sapiens, UniProt Q9NUW8); assay: Inhibition of recombinant Tdp1 (unknown origin) using 5'-[32P]-labeled single-stranded DNA oligonucleotide containing 3'-phosphotyrosine as substrate after 15 mins by PAGE analysis
Sequence (Q9NUW8 whole entry): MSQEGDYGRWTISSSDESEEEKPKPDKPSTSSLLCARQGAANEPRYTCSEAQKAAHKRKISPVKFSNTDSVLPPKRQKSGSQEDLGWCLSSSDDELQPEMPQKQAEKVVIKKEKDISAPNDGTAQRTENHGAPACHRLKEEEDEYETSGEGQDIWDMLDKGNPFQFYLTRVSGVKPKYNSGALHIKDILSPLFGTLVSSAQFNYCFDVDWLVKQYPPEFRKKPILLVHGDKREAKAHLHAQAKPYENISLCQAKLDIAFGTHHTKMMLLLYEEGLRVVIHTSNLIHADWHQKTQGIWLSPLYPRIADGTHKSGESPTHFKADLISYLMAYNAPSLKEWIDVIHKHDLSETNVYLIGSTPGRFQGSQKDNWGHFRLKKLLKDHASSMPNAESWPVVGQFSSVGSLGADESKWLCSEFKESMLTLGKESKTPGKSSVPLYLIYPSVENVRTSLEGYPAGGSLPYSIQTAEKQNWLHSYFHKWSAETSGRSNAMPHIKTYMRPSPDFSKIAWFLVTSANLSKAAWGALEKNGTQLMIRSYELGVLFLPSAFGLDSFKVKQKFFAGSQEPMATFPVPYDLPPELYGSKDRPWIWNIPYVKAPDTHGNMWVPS

Row | Compound | IC50 [nM]
17 | COc1ccc2c(c1)-c1c(c3ccc([N+](=O)[O-])cc3c(=O)n1CCCN1CCOCC1)C2=O | > 111000
18 | N#Cc1ccc2c3c(n(CCCN4CCOCC4)c(=O)c2c1)-c1ccccc1C3=O | > 111000
19 | CN(C)CCCn1c2c(c3ccc(C#N)cc3c1=O)C(=O)c1cc3c(cc1-2)OCO3 | > 111000
20 | N#Cc1ccc2c3c(n(CCCn4ccnc4)c(=O)c2c1)-c1ccccc1C3=O | > 111000
21 | COc1ccc2c(c1)-c1c(c3ccc([N+](=O)[O-])cc3c(=O)n1CCCBr)C2=O | > 111000

test system: MDA-MB-435; assay: Growth inhibition of human MDA-MB-435 cells; format: functional

Row | GI50 [nM] | Compound
22 | 4300 | COC(=O)CCCCC(=O)Nc1ccc2c3c(n(CCCN)c(=O)c2c1)-c1ccccc1C3=O
23 | 580 | COc1ccc2c(c1)-c1c(c3ccc([N+](=O)[O-])cc3c(=O)n1CCCN)C2=O

test system: DU-145; assay: Growth inhibition of human DU145 cells; format: functional

Row | GI50 [nM] | Compound
24 | 770 | COC(=O)CCCCC(=O)Nc1ccc2c3c(n(CCCN)c(=O)c2c1)-c1ccccc1C3=O
25 | 180 | COc1ccc2c(c1)-c1c(c3ccc([N+](=O)[O-])cc3c(=O)n1CCCN)C2=O

test system: SN12C; assay: Growth inhibition of human SN12C cells; format: functional

Row | Compound | GI50 [nM]
26 | COC(=O)CCCCC(=O)Nc1ccc2c3c(n(CCCN)c(=O)c2c1)-c1ccccc1C3=O | 1820
27 | COc1ccc2c(c1)-c1c(c3ccc([N+](=O)[O-])cc3c(=O)n1CCCN)C2=O | 150

test system: SF-539; assay: Growth inhibition of human SF539 cells; format: functional
Method in brief: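 Human cancer cell line panel, compounds tested at concentrations up to 10 μM. GI50 per cell line is the mean of two determinations where a standard error is given, otherwise from one determination.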

Row | Compound | GI50 [nM]
28 | COC(=O)CCCCC(=O)Nc1ccc2c3c(n(CCCN)c(=O)c2c1)-c1ccccc1C3=O | 5650
29 | COc1ccc2c(c1)-c1c(c3ccc([N+](=O)[O-])cc3c(=O)n1CCCN)C2=O | 610

test system: HOP-62; assay: Growth inhibition of human HOP62 cells; format: functional

Row | Compound | GI50 [nM]
30 | COC(=O)CCCCC(=O)Nc1ccc2c3c(n(CCCN)c(=O)c2c1)-c1ccccc1C3=O | 2320
